Source: PubChem BioAssay AID488972 (Southern Research Specialized Biocontainment Screening …, 2010)
The source made the active and inactive calls.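 How the source made its calls: active means compounds blocking at least half of the virus-caused cell damage; inactive means the rest.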

Tested on: HEp-2 RSV Long CPE, luminescence viability
Assay: antiviral activity against RSV Long strain – cell-based, HEp-2, luminescence viability, purified and synthesized compounds, dose response (AID 488972)
How it was run: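 Material: HEp-2 cells infected with RSV strain Long; also added: RSV strain Long at MOI 0.45; incubation: 6 days at 37 °C; detection: luminescence-based measurement of viral cytopathic effect; measure: % CPE inhibition and constrained 4-parameter IC50; benchmarks: cell-only and virus-only wells; replication: triplicate wells per dose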

SMILES | IC50
Cc1ccc(NC(=O)C2CCCN2Cc2ccccc2)c(C)c1 (stereo unspecified) | > 50 µM (inactive)
Cc1ccc(NC(=O)[C@@H]2CCCN2S(=O)(=O)c2cccc3cccnc23)c(C)c1 | 7.81 µM
Cc1ccc(NC(=O)C2CCCN2C(=O)c2cccc3cccnc23)c(C)c1 (stereo unspecified) | > 50 µM (inactive)
CSc1ncccc1C(=O)Nc1nc(C)cs1 | > 50 µM (inactive)
Cc1ccc(NC(=O)[C@H]2CCCN2S(=O)(=O)c2cccc3cccnc23)c(C)c1 | > 50 µM (inactive)
Cc1ccc(NC(=O)C2CCCN2S(=O)(=O)c2cccc3cc(C)cnc23)c(C)c1 (stereo unspecified) | > 50 µM (inactive)
Cc1ccc(NC(=O)CNS(=O)(=O)c2cccc3cccnc23)c(C)c1 | > 50 µM (inactive)
CSc1ncccc1C(=O)Nc1nc(C(C)(C)C)cs1 | 16.2 µM
Cc1ccc(NC(=O)C2CCCN2S(=O)(=O)c2cccc3cnccc23)c(C)c1 (stereo unspecified) | > 50 µM (inactive)
CC(C)(C)c1csc(NC(=O)c2cccnc2)n1 | > 50 µM (inactive)
Cc1ccc(NC(=O)C(C)NS(=O)(=O)c2cccc3cccnc23)c(C)c1 (stereo unspecified) | > 50 µM (inactive)
Cc1ccc(NC(=O)CN(C)S(=O)(=O)c2cccc3cccnc23)c(C)c1 | > 50 µM (inactive)
Cc1ccc(NC(=O)C2CCCN2S(=O)(=O)c2ccc3ncccc3c2)c(C)c1 (stereo unspecified) | > 50 µM (inactive)
Cc1ccc(NC(=O)C2CCCN2S(=O)(=O)c2cccc3cccnc23)c(C)c1 (stereo unspecified) | 13.2 µM
Cc1ccc(NC(=O)C2CCCN2S(=O)(=O)c2cccc3ccccc23)c(C)c1 (stereo unspecified) | > 50 µM (inactive)
Cc1csc(NC(=O)c2cccnc2)n1 | > 50 µM (inactive)
Cc1ccc(NC(=O)C2CCCN2Cc2cccc3cccnc23)c(C)c1 (stereo unspecified) | > 50 µM (inactive)
O=C(Nc1ccc(C(F)(F)F)cc1[N+](=O)[O-])O[C@H]1[C@H](Cc2ccccc2)NS(=O)(=O)[C@H]2C[C@@H]3C=C[C@]12O3 | > 50 µM (inactive)
Cc1ccc(NC(=O)C2CCCN2S(C)(=O)=O)c(C)c1 (stereo unspecified) | > 50 µM (inactive)
Cc1ccc(NC(=O)C2CCCN2C(=O)c2ccccc2)c(C)c1 (stereo unspecified) | > 50 µM (inactive)
Cc1ccc(NC(=O)C2CCCN2S(=O)(=O)c2ccccc2)c(C)c1 (stereo unspecified) | > 50 µM (inactive)
